# Data published in publication PMC5089614 (British Journal of Clinical Pharmacology, 2016).
# Assays:
# [1] = Safety/tolerability: adverse events graded by NCI CTCAE v4.03; assay type: in vivo, human
# In short: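 Solid tumour patients got oral test compound by hepatic group: normal 4 mg, moderate 2.3 mg, severe 1.5 mg. Dosing continued in a second part, with escalation allowed up to 4 mg. AEs were monitored from first dose until 30 days after the last dose and graded by CTCAE v4.03. Safety population was all patients with ≥1 dose. Investigators assigned relatedness.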
# [2] = cited from earlier work
# [3] = severe impairment 1.5 mg (n = 20)
smiles,measurement,setting,value
CC(C)C[C@H](NC(=O)CNC(=O)c1cc(Cl)ccc1Cl)B(O)O [ixazomib],"Hypotension, any-grade TEAE",[1]; normal function 4 mg (n = 13),0 n (%)
same,"Hypotension, grade ≥3 TEAE",[1]; normal function 4 mg (n = 13),0 n (%)
same,"Insomnia, any-grade TEAE",[1]; normal function 4 mg (n = 13),3 (23) n (%)
same,"Leukocytosis, grade ≥3 TEAE",[1]; normal function 4 mg (n = 13),0 n (%)
same,"Nausea, any-grade TEAE",[1]; normal function 4 mg (n = 13),9 (69) n (%)
same,"Peripheral oedema, any-grade TEAE",[1]; normal function 4 mg (n = 13),2 (15) n (%)
same,"Pyrexia, any-grade TEAE",[1]; normal function 4 mg (n = 13),1 (8) n (%)
same,"Upper abdominal pain, any-grade TEAE",[1]; normal function 4 mg (n = 13),2 (15) n (%)
same,"Vomiting, any-grade TEAE",[1]; normal function 4 mg (n = 13),7 (54) n (%)
same,incidence of drug-related grade ≥3 AEs,"[1]; normal hepatic function, 4 mg",23%
same,incidence of peripheral neuropathy (PN),"[1]; one patient, grade 2, treatment-related, history of neuropathy",2%
same,patients with rash-related AEs,"[1]; seven events in total, all grade 1 or 2, none serious",Five
same,"on-study deaths, number",[1]; severe hepatic impairment group,eight
same,incidence of drug-related grade ≥3 AEs,"[1]; severe hepatic impairment, 1.5 mg",5%
same,"Abdominal pain, any-grade TEAE",[1]; [3],2 (10) n (%)
same,"Acute renal failure, any-grade TEAE",[1]; [3],6 (30) n (%)
same,"Acute renal failure, grade ≥3 TEAE",[1]; [3],5 (25) n (%)
same,"Anaemia, any-grade TEAE",[1]; [3],3 (15) n (%)
same,"Anaemia, grade ≥3 TEAE",[1]; [3],2 (10) n (%)
same,Any-grade AE,[1]; [3],20 (100) n (%)
same,"Ascites, any-grade TEAE",[1]; [3],3 (15) n (%)
same,"Ascites, grade ≥3 TEAE",[1]; [3],2 (10) n (%)
same,"Back pain, any-grade TEAE",[1]; [3],3 (15) n (%)
same,"Cough, any-grade TEAE",[1]; [3],3 (15) n (%)
same,"Decreased appetite, any-grade TEAE",[1]; [3],1 (5) n (%)
same,"Dehydration, any-grade TEAE",[1]; [3],3 (15) n (%)
same,"Dehydration, grade ≥3 TEAE",[1]; [3],2 (10) n (%)
same,"Diarrhoea, any-grade TEAE",[1]; [3],1 (5) n (%)
same,"Dyspnoea, any-grade TEAE",[1]; [3],4 (20) n (%)
same,"Fatigue, any-grade TEAE",[1]; [3],5 (25) n (%)
same,"Fatigue, grade ≥3 TEAE",[1]; [3],1 (5) n (%)
same,Grade ≥3 AE,[1]; [3],18 (90) n (%)
same,"Hyperbilirubinaemia, any-grade TEAE",[1]; [3],5 (25) n (%)
same,"Hyperbilirubinaemia, grade ≥3 TEAE",[1]; [3],5 (25) n (%)
same,"Hyperkalaemia, any-grade TEAE",[1]; [3],2 (10) n (%)
same,"Hypotension, any-grade TEAE",[1]; [3],4 (20) n (%)
same,"Hypotension, grade ≥3 TEAE",[1]; [3],2 (10) n (%)
same,"Insomnia, any-grade TEAE",[1]; [3],1 (5) n (%)
same,"Leukocytosis, grade ≥3 TEAE",[1]; [3],2 (10) n (%)
same,"Nausea, any-grade TEAE",[1]; [3],5 (25) n (%)
same,"Peripheral oedema, any-grade TEAE",[1]; [3],4 (20) n (%)
same,"Pyrexia, any-grade TEAE",[1]; [3],4 (20) n (%)
same,"Upper abdominal pain, any-grade TEAE",[1]; [3],2 (10) n (%)
same,"Vomiting, any-grade TEAE",[1]; [3],4 (20) n (%)
same,"Abdominal pain, any-grade TEAE",[1]; total (N = 48),6 (13) n (%)
same,"Acute renal failure, any-grade TEAE",[1]; total (N = 48),7 (15) n (%)
same,"Acute renal failure, grade ≥3 TEAE",[1]; total (N = 48),6 (13) n (%)
same,"Anaemia, any-grade TEAE",[1]; total (N = 48),8 (17) n (%)
same,"Anaemia, grade ≥3 TEAE",[1]; total (N = 48),4 (8) n (%)
same,Any-grade AE,[1]; total (N = 48),48 (100) n (%)
same,"Ascites, any-grade TEAE",[1]; total (N = 48),6 (13) n (%)
same,"Ascites, grade ≥3 TEAE",[1]; total (N = 48),4 (8) n (%)
same,"Back pain, any-grade TEAE",[1]; total (N = 48),5 (10) n (%)
same,"Cough, any-grade TEAE",[1]; total (N = 48),6 (13) n (%)
same,"Decreased appetite, any-grade TEAE",[1]; total (N = 48),10 (21) n (%)
same,"Dehydration, any-grade TEAE",[1]; total (N = 48),8 (17) n (%)
same,"Dehydration, grade ≥3 TEAE",[1]; total (N = 48),4 (8) n (%)
same,"Diarrhoea, any-grade TEAE",[1]; total (N = 48),6 (13) n (%)
same,"Dyspnoea, any-grade TEAE",[1]; total (N = 48),11 (23) n (%)
same,"Fatigue, any-grade TEAE",[1]; total (N = 48),15 (31) n (%)
same,"Fatigue, grade ≥3 TEAE",[1]; total (N = 48),4 (8) n (%)
same,Grade ≥3 AE,[1]; total (N = 48),37 (77) n (%)
same,"Hyperbilirubinaemia, any-grade TEAE",[1]; total (N = 48),10 (21) n (%)
same,"Hyperbilirubinaemia, grade ≥3 TEAE",[1]; total (N = 48),10 (21) n (%)
same,"Hyperkalaemia, any-grade TEAE",[1]; total (N = 48),5 (10) n (%)
same,"Hypotension, any-grade TEAE",[1]; total (N = 48),5 (10) n (%)
same,"Hypotension, grade ≥3 TEAE",[1]; total (N = 48),3 (6) n (%)
same,"Insomnia, any-grade TEAE",[1]; total (N = 48),6 (13) n (%)
same,"Leukocytosis, grade ≥3 TEAE",[1]; total (N = 48),3 (6) n (%)
same,"Nausea, any-grade TEAE",[1]; total (N = 48),18 (38) n (%)
same,"Peripheral oedema, any-grade TEAE",[1]; total (N = 48),15 (31) n (%)
same,"Pyrexia, any-grade TEAE",[1]; total (N = 48),7 (15) n (%)
same,"Upper abdominal pain, any-grade TEAE",[1]; total (N = 48),5 (10) n (%)
same,"Vomiting, any-grade TEAE",[1]; total (N = 48),13 (27) n (%)
same,half-life,[2]; after oral dosing,96 to 220 h
same,renal clearance,[2],0 to 0.51 L/h
same,median time to reach peak concentration (T max),[2]; clinical studies,0.5 to 2.0 h
same,effect of mild hepatic impairment on PK,"[2]; population PK analysis, cancer patients, NCI ODWG criteria",no clinically relevant PK changes
same,effect of mild and moderate renal impairment on PK,"[2]; population PK analysis, creatinine clearance ≥30 ml min^−1",did not alter ixazomib PK
